Results as given in ChEMBL document CHEMBL2413001, “Exploring pyrimidine-substituted curcumin analogues: design, synthesis and effects on EGFR signaling” (Bioorg Med Chem, 2013).
Active and inactive are the calls of the source. The rule behind the calls is not given here.

Experiments:
HCT-116 [1] = experiment: Induction of apoptosis in human HCT116 cells assessed as ratio of Bax to Bcl-2 expression at 20 uM after 72 hrs by Western blot analysis relative to control; assay type: functional
Summary of the method: (§1)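 HCT116 only, seeded at 8 × 10⁴ cells/ml in 15 cm dishes for 24 h, then treated for 72 h at 20 µM or at 5, 10 and 20 µM. Lysed in Triton lysis buffer (pH 7.5) with inhibitors, sonicated, and protein assayed by BCA. Western blots were developed by ECL. Band intensities were normalized to β-actin, as means of three independent experiments; the Bax/Bcl-2 ratio was expressed relative to untreated control.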

HCT-116 [2] = experiment: Induction of apoptosis in human HCT116 cells assessed as increase in Bax expression at 20 uM after 72 hrs by Western blot analysis; assay type: functional, cell-based; summary of the method: as §1
HCT-116 [3] = experiment: Induction of apoptosis in human HCT116 cells assessed as reduction in Bcl-2 expression at 20 uM after 72 hrs by Western blot analysis; assay type: functional, cell-based; summary of the method: as §1
HCT-116 [4] = experiment: Induction of apoptosis in human HCT116 cells assessed as effect on HSP-70 expression at 20 uM after 72 hrs by Western blot analysis; assay type: functional, cell-based; summary of the method: as §1
HCT-116 [5] = experiment: Induction of apoptosis in human HCT116 cells assessed as effect on HSP-90 expression at 20 uM after 72 hrs by Western blot analysis; assay type: functional, cell-based; summary of the method: as §1
HCT-116 [6] = experiment: Induction of apoptosis in human HCT116 cells assessed as PARP cleavage at 20 uM after 72 hrs by Western blot analysis; assay type: functional, cell-based; summary of the method: as §1
HCT-116 [7] = experiment: Induction of apoptosis in human HCT116 cells assessed as caspase-3 activation at 20 uM after 72 hrs by Western blot analysis; assay type: functional, cell-based; summary of the method: as §1
[8] = target: Epidermal growth factor receptor (Homo sapiens) (UniProt P00533); experiment: Inhibition of EGFR signaling in human HCT116 cells assessed as effect on CDK2 expression at 20 uM after 24 hrs by Western blot analysis; assay type: cell-based; details: HCT-116
[9] = target: Epidermal growth factor receptor (Homo sapiens) (UniProt P00533); experiment: Inhibition of EGFR signaling in human HCT116 cells assessed as effect on CDK4 expression at 20 uM after 24 hrs by Western blot analysis; assay type: cell-based; details: HCT-116
[10] = target: Epidermal growth factor receptor (Homo sapiens) (UniProt P00533); experiment: Inhibition of EGFR signaling in human HCT116 cells assessed as inhibition of Rb expression at 20 uM after 24 hrs by Western blot analysis; assay type: cell-based; details: HCT-116
[11] = target: Epidermal growth factor receptor (Homo sapiens) (UniProt P00533); experiment: Inhibition of EGFR signaling in human HCT116 cells assessed as inhibition of cyclin E1 expression at 20 uM after 24 hrs by Western blot analysis; assay type: cell-based; details: HCT-116
[12] = target: Epidermal growth factor receptor (Homo sapiens) (UniProt P00533); experiment: Inhibition of EGFR signaling in human HCT116 cells assessed as inhibition of cyclin D1 expression at 20 uM after 24 hrs by Western blot analysis; assay type: cell-based; details: HCT-116
[13] = target: Epidermal growth factor receptor (Homo sapiens) (UniProt P00533); experiment: Inhibition of EGFR signaling in human HCT116 cells assessed as induction of p21 WAF-1/CIP-1 expression at 20 uM after 24 hrs by Western blot analysis relative to control; assay type: cell-based; details: HCT-116
HT-29 [14] = experiment: Cell cycle arrest in human HT-29 cells assessed as increase in G2/M population at 20 uM after 24 hrs by flow cytometry relative to control; assay type: functional
Summary of the method: (§2)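 HCT116 or HT29 cells seeded at 4 × 10⁴ cells/ml in 6-well plates and left 24 h to attach, then exposed for 24 h in complete McCoy's 5A (5% FBS) with 0.1% DMSO final, at 5, 10 or 20 µM. Floating and trypsinized cells were pooled, PBS-washed, fixed overnight in 70% ethanol at 4 °C and stained with PI/RNase for 15 min at room temperature. Flow DNA content gave G0/G1, S and G2/M fractions as fold of control, from three independent assays.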

HCT-116 [15] = experiment: Cell cycle arrest in human HCT116 cells assessed as increase in G2/M population at 20 uM after 24 hrs by flow cytometry relative to control; assay type: functional; summary of the method: as §2
HCT-116 [16] = experiment: Inhibition of EGFR protein expression in human HCT116 cells at 20 uM after 72 hrs by Western blot analysis; assay type: functional, cell-based
Summary of the method: (§3)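 HCT116 or HT29 seeded at 8 × 10⁴ cells/ml in 15 cm dishes for 24 h, then treated for 72 h at 20 µM or at 5, 10 and 20 µM. Whole-cell lysates were made in Tris-HCl/NaCl/Triton buffer with phosphatase and protease inhibitors (pH 7.5), sonicated and cleared at 10,000g; protein was measured by BCA. Blots were blocked in 5% milk/TBST and developed by ECL. P-EGFR(Tyr1068) and total EGFR bands were normalized to β-tubulin, as means of three experiments.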

HT-29 [17] = experiment: Inhibition of EGFR protein expression in human HT-29 cells at 20 uM after 72 hrs by Western blot analysis; assay type: functional, cell-based; summary of the method: as §3
[18] = target: Epidermal growth factor receptor (Homo sapiens) (UniProt P00533); experiment: Inhibition of EGFR phosphorylation at Tyr1068 residue in human HCT116 cells at 20 uM after 72 hrs by Western blot analysis; assay type: cell-based; details: HCT-116; summary of the method: as §3
[19] = target: Epidermal growth factor receptor (Homo sapiens) (UniProt P00533); experiment: Inhibition of EGFR phosphorylation at Tyr1068 residue in human HT-29 cells at 20 uM after 72 hrs by Western blot analysis; assay type: cell-based; summary of the method: as §3
HT-29 [20] = experiment: Cytotoxicity against human HT-29 cells assessed as growth inhibition after 48 hrs by resazurin assay; assay type: functional, cell-based; details: for IC50: HT-29, 48 h
Summary of the method: (§4)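 HCT116 or HT29 seeded at 2000 cells/well, grown 24 h, then given fresh complete McCoy's 5A (5% FBS, 0.1% DMSO final) containing serial compound concentrations for 48 h. Resazurin was added for 16 h and fluorescence read at ex 544/em 595 nm as a measure of living cells. IC50 was calculated by the Logit approach; values are mean ± SD.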

HCT-116 [21] = experiment: Cytotoxicity against human HCT116 cells assessed as growth inhibition after 48 hrs by resazurin assay; assay type: functional, cell-based; details: for IC50: HCT-116, 48 h; summary of the method: as §4

Sequence of Epidermal growth factor receptor (Homo sapiens) (P00533 whole entry): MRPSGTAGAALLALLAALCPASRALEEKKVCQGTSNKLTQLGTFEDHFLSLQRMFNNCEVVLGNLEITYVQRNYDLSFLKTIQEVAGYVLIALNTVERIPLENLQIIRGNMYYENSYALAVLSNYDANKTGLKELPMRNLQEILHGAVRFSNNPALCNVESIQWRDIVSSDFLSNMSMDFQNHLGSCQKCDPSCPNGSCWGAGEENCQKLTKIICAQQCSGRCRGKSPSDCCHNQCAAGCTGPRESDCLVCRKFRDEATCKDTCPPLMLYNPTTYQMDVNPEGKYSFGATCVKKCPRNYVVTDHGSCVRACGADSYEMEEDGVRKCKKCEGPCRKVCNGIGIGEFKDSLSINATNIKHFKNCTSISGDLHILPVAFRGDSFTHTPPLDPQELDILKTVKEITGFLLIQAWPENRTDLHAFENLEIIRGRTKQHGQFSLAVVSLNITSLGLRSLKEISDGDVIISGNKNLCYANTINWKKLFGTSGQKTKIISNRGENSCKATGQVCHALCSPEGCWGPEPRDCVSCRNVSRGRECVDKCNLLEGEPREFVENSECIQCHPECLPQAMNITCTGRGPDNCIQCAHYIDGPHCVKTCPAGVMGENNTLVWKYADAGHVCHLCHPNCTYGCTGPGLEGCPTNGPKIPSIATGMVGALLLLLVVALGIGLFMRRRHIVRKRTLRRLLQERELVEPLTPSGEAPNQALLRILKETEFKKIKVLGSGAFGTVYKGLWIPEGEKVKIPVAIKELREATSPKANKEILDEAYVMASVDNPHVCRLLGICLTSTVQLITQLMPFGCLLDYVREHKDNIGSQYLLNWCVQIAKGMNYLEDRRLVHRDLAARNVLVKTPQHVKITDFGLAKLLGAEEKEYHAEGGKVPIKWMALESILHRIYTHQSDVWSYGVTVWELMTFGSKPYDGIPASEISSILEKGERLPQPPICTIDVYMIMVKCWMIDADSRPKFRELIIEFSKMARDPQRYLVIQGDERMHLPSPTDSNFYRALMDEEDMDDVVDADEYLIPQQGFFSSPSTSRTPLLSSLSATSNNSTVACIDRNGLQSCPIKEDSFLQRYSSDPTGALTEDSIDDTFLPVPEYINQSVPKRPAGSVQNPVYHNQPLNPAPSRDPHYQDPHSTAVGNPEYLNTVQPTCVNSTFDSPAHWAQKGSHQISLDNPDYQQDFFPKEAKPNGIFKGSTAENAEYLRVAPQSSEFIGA

CCNc1nc(/C=C/c2ccc(OC)c(OC)c2)cc(/C=C/c2ccc(OC)c(OC)c2)n1
Ratio (HCT-116 [1]): 1.57
Activity (HCT-116 [2]): Active
Activity (HCT-116 [3]): Active
Activity (HCT-116 [4]): inactive
Activity (HCT-116 [5]): inactive
Activity (HCT-116 [6]): inactive
Activity (HCT-116 [7]): inactive
inhibition [8]: inactive
inhibition [9]: inactive
inhibition [10]: inactive
inhibition [11]: inactive
inhibition [12]: inactive
fold change (FC) [13]: 20
fold change (FC) (HT-29 [14]): 1.1
fold change (FC) (HCT-116 [15]): 1.03
inhibition (HCT-116 [16]): inactive
inhibition (HT-29 [17]): inactive
inhibition [18]: inactive
inhibition [19]: inactive
growth inhibition (GI) (HT-29 [20]): Dose-dependent effect
IC50 (HT-29 [20]): 38.5 µM
growth inhibition (GI) (HCT-116 [21]): Dose-dependent effect
IC50 (HCT-116 [21]): 46.4 µM

COc1ccc(/C=C/c2cc(/C=C/c3ccc(OC)c(OC)c3)nc(NCCCO)n2)cc1OC
growth inhibition (GI) (HT-29 [20]): Dose-dependent effect
IC50 (HT-29 [20]): 12.8 µM
growth inhibition (GI) (HCT-116 [21]): Dose-dependent effect
IC50 (HCT-116 [21]): 9.9 µM

COc1cc(/C=C/c2cc(/C=C/c3cc(OC)c(OC)c(OC)c3)nc(NCCCO)n2)cc(OC)c1OC
growth inhibition (GI) (HT-29 [20]): Dose-dependent effect
IC50 (HT-29 [20]): 12.4 µM
growth inhibition (GI) (HCT-116 [21]): Dose-dependent effect
IC50 (HCT-116 [21]): 7.4 µM
